What was measured:
SNB-19 = assay: Growth inhibition of human SNB19 cells at 10 uM relative to control; type: functional; conditions: read-out: GI
In short: (§1)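 Single-dose screen across the 60-cell-line human tumor panel at 10 μM. Growth inhibition is reported as a percentage, taken as 100 minus the % growth relative to untreated control.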

SN12C = assay: Growth inhibition of human SN12C cells at 10 uM relative to control; type: functional; conditions: read-out: GI; in short: as §1
SR = assay: Growth inhibition of human SR cells at 10 uM relative to control; type: functional; conditions: read-out: GI; in short: as §1
SK-MEL-28 = assay: Growth inhibition of human SK-MEL-28 cells at 10 uM relative to control; type: functional; conditions: read-out: GI
In short: (§2)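 Each cell line in a 60-line human tumour panel exposed to one 10 μM concentration. Growth inhibition percentage computed as 100 minus the percentage activity relative to control.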

[1] = Growth inhibition of human 786-O cells at 10 uM relative to control; type: functional; conditions: 786-0, read-out: GI; in short: as §2
Mus musculus [2] = assay: Anticonvulsant activity in mouse assessed as protection against strychnine-induced seizure at 1 mmol/kg, ip administered 30 min prior to strychnine-challenge measured after 60 mins relative to control; type: functional
MDA-MB-435 = assay: Growth inhibition of human MDA-MB-435 cells at 10 uM relative to control; type: functional; conditions: read-out: GI; in short: as §2
UO-31 = assay: Growth inhibition of human UO31 cells at 10 uM relative to control; type: functional; conditions: read-out: GI; in short: as §1
[3] = Toxicity in ip dose mouse assessed as mortality; type: organism-based; conditions: in vivo
In short: (§3)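 In mice, LD50 is the dose causing 50% mortality. ED50 is the dose protecting 50% of mice against pentylenetetrazole-induced seizures. Therapeutic index = LD50/ED50.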

MDA-MB-231 = assay: Growth inhibition of human MDA-MB-231 cells at 10 uM relative to control; type: functional; conditions: read-out: GI; in short: as §2
PC-3 = assay: Growth inhibition of human PC3 cells at 10 uM relative to control; type: functional; conditions: read-out: GI; in short: as §2
NCI-H522 = assay: Growth inhibition of human NCI-H522 cells at 10 uM relative to control; type: functional; conditions: read-out: GI; in short: as §2
MDA-MB-468 = assay: Growth inhibition of human MDA-MB-468 cells at 10 uM relative to control; type: functional; conditions: read-out: GI; in short: as §2
Mus musculus [4] = assay: Anticonvulsant activity in mouse assessed as protection against pentylenetetrazol-induced seizure at 1 mmol/kg, ip administered 30 min prior to pentylenetetrazol-challenge measured after 60 mins relative to control; type: functional
A549 = assay: Growth inhibition of human A549 cells at 10 uM relative to control; type: functional; conditions: read-out: GI; in short: as §2
K562 = assay: Growth inhibition of human K562 cells at 10 uM relative to control; type: functional; conditions: read-out: GI; in short: as §2
HCT-116 = assay: Growth inhibition of human HCT116 cells at 10 uM relative to control; type: functional; conditions: read-out: GI; in short: as §2
Mus musculus [5] = species: Mus musculus; assay: Protective index, ratio of TD50 for mouse to ED50 for pentylenetetrazol-induced seizure in mouse; type: functional
In short: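 Mice. Index is TD50/ED50. TD50 is the dose causing minimal neurological toxicity in 50% of mice in the Chimney test. ED50 is the dose protecting 50% of mice against pentylenetetrazole-induced seizures. Both are estimated from testing at several doses.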

HCT-15 = assay: Growth inhibition of human HCT15 cells at 10 uM relative to control; type: functional; conditions: read-out: GI; in short: as §2
[6] = Neurotoxicity in ip dosed mouse assessed as impaired motor coordination administered 30 mins prior to test by chimney test; type: toxicity, organism-based; conditions: in vivo
In short: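 Mice, Chimney test. TD50 is the dose that produces minimal neurological toxicity (impaired motor coordination) in 50% of animals, estimated from testing at several doses.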

Mus musculus [7] = assay: Anticonvulsant activity in mouse assessed as protection against maximal electroshock-induced seizure at 1 mmol/kg, ip administered 30 min prior to maximal electroshock-challenge measured after 60 mins relative to control; type: functional
Mus musculus [8] = assay: Anticonvulsant activity in mouse assessed as protection against picrotoxin-induced seizure at 1 mmol/kg, ip administered 30 min prior to picrotoxin-challenge measured after 60 mins relative to control; type: functional
RPMI-8226 = assay: Growth inhibition of human RPMI8226 cells at 10 uM relative to control; type: functional; conditions: read-out: GI; in short: as §2
SF-268 = assay: Growth inhibition of human SF268 cells at 10 uM relative to control; type: functional; conditions: read-out: GI; in short: as §2
CCRF-CEM = assay: Growth inhibition of human CCRF-CEM cells at 10 uM relative to control; type: functional; conditions: read-out: GI; in short: as §2
NCI-H226 = assay: Growth inhibition of human NCI-H226 cells at 10 uM relative to control; type: functional; conditions: read-out: GI; in short: as §2
KM12 = assay: Growth inhibition of human KM12 cells at 10 uM relative to control; type: functional; conditions: read-out: GI; in short: as §2
MCF7 = assay: Growth inhibition of human MCF7 cells at 10 uM relative to control; type: functional; conditions: read-out: GI; in short: as §2
CAKI-1 = assay: Growth inhibition of human CAKI-1 cells at 10 uM relative to control; type: functional; conditions: read-out: GI; in short: as §2
OVCAR-4 = assay: Growth inhibition of human OVCAR4 cells at 10 uM relative to control; type: functional; conditions: read-out: GI; in short: as §2
U-251 = assay: Growth inhibition of human U251 cells at 10 uM relative to control; type: functional; conditions: read-out: GI; in short: as §1
NCI-H23 = assay: Growth inhibition of human NCI-H23 cells at 10 uM relative to control; type: functional; conditions: read-out: GI; in short: as §2
T47D = assay: Growth inhibition of human T47D cells at 10 uM relative to control; type: functional; conditions: read-out: GI; in short: as §1
OVCAR-8 = assay: Growth inhibition of human OVCAR8 cells at 10 uM relative to control; type: functional; conditions: read-out: GI; in short: as §2
[9] = Therapeutic index, ratio of LD50 for mouse to ED50 for pentylenetetrazol-induced seizure in mouse; type: organism-based; conditions: in vivo, read-out: Ratio LD50/ED50; in short: as §3
HL-60(TB) = assay: Growth inhibition of human HL-60(TB) cells at 10 uM relative to control; type: functional; conditions: read-out: GI
In short: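 Single-dose screen at 10 μM across the 60-cell-line tumour panel. Percent growth inhibition = 100 minus percent growth activity relative to untreated control.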

EKVX = assay: Growth inhibition of human EKVX cells at 10 uM relative to control; type: functional; conditions: read-out: GI; in short: as §2
[10] = Growth inhibition of human Hs 578T cells at 10 uM relative to control; type: functional; conditions: read-out: GI; in short: as §2
SNB-75 = assay: Growth inhibition of human SNB75 cells at 10 uM relative to control; type: functional; conditions: read-out: GI; in short: as §1
MOLT-4 = assay: Growth inhibition of human MOLT4 cells at 10 uM relative to control; type: functional; conditions: read-out: GI; in short: as §2
Mus musculus [11] = assay: Anticonvulsant activity in ip dosed mouse assessed as protection against pentylenetetrazol-induced seizure administered 30 min prior to pentylenetetrazol-challenge measured after 60 mins; type: functional
In short: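 Mice received several doses for quantification. ED50 taken as the dose protecting 50% of mice against pentylenetetrazol-induced seizures.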

BT-549 = assay: Growth inhibition of human BT549 cells at 10 uM relative to control; type: functional; conditions: read-out: GI; in short: as §2
UACC-62 = assay: Growth inhibition of human UACC62 cells at 10 uM relative to control; type: functional; conditions: read-out: GI; in short: as §1
TK-10 = assay: Growth inhibition of human TK10 cells at 10 uM relative to control; type: functional; conditions: read-out: GI; in short: as §1
Malme-3M = assay: Growth inhibition of human MALME-3M cells at 10 uM relative to control; type: functional; conditions: read-out: GI; in short: as §2
HCC 2998 = assay: Growth inhibition of human HCC2998 cells at 10 uM relative to control; type: functional; conditions: read-out: GI; in short: as §2
OVCAR-5 = assay: Growth inhibition of human OVCAR5 cells at 10 uM relative to control; type: functional; conditions: read-out: GI; in short: as §2
NCI-H322M = assay: Growth inhibition of human NCI-H322M cells at 10 uM relative to control; type: functional; conditions: read-out: GI; in short: as §2
HOP-62 = assay: Growth inhibition of human HOP62 cells at 10 uM relative to control; type: functional; conditions: read-out: GI; in short: as §2
SK-OV-3 = assay: Growth inhibition of human SKOV3 cells at 10 uM relative to control; type: functional; conditions: read-out: GI; in short: as §2
SF-539 = assay: Growth inhibition of human SF539 cells at 10 uM relative to control; type: functional; conditions: read-out: GI; in short: as §2
M14 = assay: Growth inhibition of human M14 cells at 10 uM relative to control; type: functional; conditions: read-out: GI; in short: as §2
A498 = assay: Growth inhibition of human A498 cells at 10 uM relative to control; type: functional; conditions: read-out: GI; in short: as §2
SF-295 = assay: Growth inhibition of human SF295 cells at 10 uM relative to control; type: functional; conditions: read-out: GI; in short: as §2

Cc1ccccc1-n1c(C)nc2cc(N3C(=O)CSC3c3ccccc3)ccc2c1=O (centres undefined)
inhibition of growth at 10 µM (SNB-19): 9.7%
inhibition of growth at 10 µM (SN12C): 3%
inhibition of growth at 10 µM (SR): 35.3%
inhibition of growth at 10 µM (SK-MEL-28): 5%
inhibition of growth at 10 µM [1]: 3%
Activity (Mus musculus [2]): 0%
inhibition of growth at 10 µM (MDA-MB-435): 9.7%
inhibition of growth at 10 µM (UO-31): 22%
LD50 [3]: 1500 µmol/kg
inhibition of growth at 10 µM (MDA-MB-231): 17.3%
inhibition of growth at 10 µM (PC-3): 26.9%
inhibition of growth at 10 µM (NCI-H522): 18%
inhibition of growth at 10 µM (MDA-MB-468): 25.8%
Activity (Mus musculus [4]): 100%
inhibition of growth at 10 µM (A549): 8.1%
inhibition of growth at 10 µM (K562): 37.6%
inhibition of growth at 10 µM (HCT-116): 16%
Ratio TD50/ED50 (Mus musculus [5]): 1.06
inhibition of growth at 10 µM (HCT-15): 13.3%
TD50 at 0.5 h [6]: 750 µmol/kg
Activity (Mus musculus [7]): 100%
Activity (Mus musculus [8]): 50%
inhibition of growth at 10 µM (RPMI-8226): 21.4%
inhibition of growth at 10 µM (SF-268): 14.2%
inhibition of growth at 10 µM (CCRF-CEM): 31.1%
inhibition of growth at 10 µM (NCI-H226): 14.3%
inhibition of growth at 10 µM (KM12): 15.5%
inhibition of growth at 10 µM (MCF7): 21.8%
inhibition of growth at 10 µM (CAKI-1): 15.6%
inhibition of growth at 10 µM (OVCAR-4): 3%
inhibition of growth at 10 µM (U-251): 13%
inhibition of growth at 10 µM (NCI-H23): 4.4%
inhibition of growth at 10 µM (T47D): 25.8%
inhibition of growth at 10 µM (OVCAR-8): 5%
selectivity ratio [9]: 2.13
inhibition of growth at 10 µM (HL-60(TB)): 32.7%
inhibition of growth at 10 µM (EKVX): 12.8%
inhibition of growth at 10 µM [10]: 6%
inhibition of growth at 10 µM (SNB-75): 19.5%
inhibition of growth at 10 µM (MOLT-4): 46.3%
ED50 (Mus musculus [11]): 700 µmol/kg

Cc1ccccc1-n1c(C)nc2cc(N)ccc2c1=S
inhibition of growth at 10 µM (SNB-19): 2%
inhibition of growth at 10 µM (BT-549): 8%
inhibition of growth at 10 µM (UACC-62): 9%
inhibition of growth at 10 µM (TK-10): 10%
inhibition of growth at 10 µM (Malme-3M): 17%
inhibition of growth at 10 µM (MDA-MB-435): 9.8%
inhibition of growth at 10 µM (UO-31): 22%
inhibition of growth at 10 µM (HCC 2998): 16.6%
inhibition of growth at 10 µM (PC-3): 9.5%
inhibition of growth at 10 µM (NCI-H522): 4%
inhibition of growth at 10 µM (OVCAR-5): 10%
inhibition of growth at 10 µM (NCI-H322M): 11.1%
inhibition of growth at 10 µM (HOP-62): 5.5%
inhibition of growth at 10 µM (HCT-15): 2.5%
inhibition of growth at 10 µM (SK-OV-3): 5%
inhibition of growth at 10 µM (SF-539): 2%
inhibition of growth at 10 µM (M14): 4%
inhibition of growth at 10 µM (RPMI-8226): 4%
inhibition of growth at 10 µM (SF-268): 10.6%
inhibition of growth at 10 µM (CCRF-CEM): 9.5%
inhibition of growth at 10 µM (KM12): 8.3%
inhibition of growth at 10 µM (CAKI-1): 5%
inhibition of growth at 10 µM (U-251): 6%
inhibition of growth at 10 µM (T47D): 11%
inhibition of growth at 10 µM (A498): 20%
inhibition of growth at 10 µM (EKVX): 15.2%
inhibition of growth at 10 µM (SNB-75): 15.5%
inhibition of growth at 10 µM (SF-295): 16.6%

Source: ChEMBL document CHEMBL1955778, “Design and synthesis of novel 7-aminoquinazoline derivatives: antitumor and anticonvulsant activities” (Bioorg Med Chem Lett, 2012)
